Measurements gathered from unrelated publications.
Target: Dual specificity tyrosine-phosphorylation-regulated kinase 1A (DYRK1A, Homo sapiens, UniProt Q13627)
Effect on: enzyme activity
Action: inhibitor

SMILES | technique | tested at | remaining activity [%]
O=C(Nc1cnn(-c2csc(C(=O)NC3COC3)c2)c1)Nc1c(F)cccc1Cl |  | 5 µM | 75.1
COc1cccc(Nc2nc3cc(C(=O)O)ccc3c3cnccc23)c1 | radiometric | 1 µM | 2
Nc1nc(NC2CCCCC2)sc1C(=O)c1ccccc1 |  | 10 µM | 25
O=C(O)c1ccc2c(c1)nc(Nc1ccccc1Cl)c1ncncc12 | radiometric | 1 µM | 11
COc1ccc(C(=O)Nc2sc3c(c2C(N)=O)CCCC3)cc1OC |  | 0.5 µM | 97.4
O=C(O)c1ccc2c(c1)nc(Nc1ccc3ccccc3c1)c1ccncc12 | radiometric | 1 µM | 2
COc1cc(Nc2cnc(C#N)c(O[C@H](C)CN(C)C)n2)ncc1-c1cnn(C)c1 | radiometric | 1 µM | 91
Cc1sc(C(=O)NC2COC2)cc1-n1cc(NC(=O)Nc2c(F)cccc2Cl)cn1 |  | 10 µM | 95.5
Cc1cnc(NC2CCOCC2)nc1-n1cnc(C(=O)NC(CN)c2cc(F)cc(Cl)c2)c1 (stereo not drawn) | radiometric | 1 µM | 84
O=C(O)c1ccc2c(c1)nc(NCCc1ccccc1)c1ccncc12 | radiometric | 1 µM | 10
CC(C)(C)c1nc2c(s1)c1nc(N)ncc1c1ccc(NS(=O)(=O)c3c(F)cccc3F)c(F)c12 | radiometric | 1 µM | 88
O=C(O)c1ccc2c3c1cccc3c(=O)n1c3ccccc3nc21 |  | 0.5 µM | 55.5
O=C(O)c1ccc2c(c1)nc(Nc1ccc(F)c(Cl)c1)c1ccncc12 | radiometric | 1 µM | 0
COc1cc2nccc(Oc3ccc(NC(=S)NC(=O)c4ccccc4C)cc3)c2cc1OC |  | 0.5 µM | 95.4
Oc1cccc(-c2nc(N3CCOCC3)c3oc4ncccc4c3n2)c1 |  | 10 µM | 59
